Values after ≈ are worked out from the molar mass of the structure shown.
Experiments:
Aspergillus niger [1] = test: Antifungal activity against Aspergillus niger ATCC 6275 after 72 hrs by serial sub-cultivation method; assay type: functional; settings: ATCC 6275, 72 h
In short: (§1)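 MFC was found by serial sub-cultivation of 2 µl into plates holding 100 µl broth per well, then incubation 72 h at 28 °C. MFC is the lowest concentration with no visible growth, taken as 99.5% killing of the original inoculum. Spore inocula came from malt agar cultures washed with 0.85% saline and 0.1% Tween 80.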

Aspergillus versicolor [2] = test: Antifungal activity against Aspergillus versicolor ATCC 11730 after 72 hrs by serial dilution method; assay type: functional; settings: ATCC 11730, 72 h
In short: (§2)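 Fungi were kept on malt agar at 4 °C and sub-cultured monthly. Spores were washed off the agar with sterile 0.85% saline containing 0.1% Tween 80 (v/v). Modified microdilution in 96-well plates. MIC is the lowest concentration with no visible growth under the binocular microscope. Inoculum checked on malt agar for contamination and validity.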

Aspergillus versicolor [3] = test: Antifungal activity against Aspergillus versicolor ATCC 11730 after 72 hrs by serial sub-cultivation method; assay type: functional; settings: ATCC 11730, 72 h; in short: as §1
Aspergillus flavus [4] = test: Antifungal activity against Aspergillus flavus ATCC 9643 after 72 hrs by serial dilution method; assay type: functional; settings: ATCC 9643, 72 h; in short: as §2
Aspergillus flavus [5] = test: Antifungal activity against Aspergillus flavus ATCC 9643 after 72 hrs by serial sub-cultivation method; assay type: functional; settings: ATCC 9643, 72 h; in short: as §1
Fulvia fulva [6] = test: Antifungal activity against Fulvia fulva TK 5318 after 72 hrs by serial dilution method; assay type: functional; settings: TK 5318, 72 h; in short: as §2
Fulvia fulva [7] = test: Antifungal activity against Fulvia fulva TK 5318 after 72 hrs by serial sub-cultivation method; assay type: functional; settings: TK 5318, 72 h; in short: as §1
Bacillus cereus [8] = test: Antibacterial activity against Bacillus cereus clinical isolate after 24 hrs; assay type: functional
In short: (§3)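 Broth microdilution MIC in 96-well plates. Compounds in LB broth with bacterial inoculum of 1.0 × 10^4 cfu per well, from suspensions adjusted with sterile saline to 1.0 × 10⁵ CFU/ml. Incubated 24 h at […] as printed. MIC taken as the lowest concentration with no visible growth under the binocular microscope. OD at 655 nm also read against blank. Streptomycin and ampicillin as positive controls. Duplicate, repeated three times.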

Bacillus cereus [9] = test: Antibacterial activity against Bacillus cereus clinical isolate after 72 hrs by serial sub-cultivation method; assay type: functional
In short: (§4)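 MBC was found by serial sub-cultivation of 2 µl from the MIC wells into plates holding 100 µl broth per well, then incubation for 72 h. MBC is the lowest concentration with no visible growth, i.e. 99.5% killing of the original inoculum. Bacterial inoculum was 1.0 × 10^4 cfu per well in LB broth. Duplicate, repeated three times.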

Micrococcus flavus [10] = test: Antibacterial activity against Micrococcus flavus ATCC 10240 after 24 hrs; assay type: functional; settings: ATCC 10240, 24 h; in short: as §3
Micrococcus flavus [11] = test: Antibacterial activity against Micrococcus flavus ATCC 10240 after 72 hrs by serial sub-cultivation method; assay type: functional; settings: ATCC 10240, 72 h; in short: as §4
Staphylococcus aureus [12] = test: Antibacterial activity against Staphylococcus aureus ATCC 6538 after 24 hrs; assay type: functional; settings: ATCC 6538, 24 h; in short: as §3
Staphylococcus aureus [13] = test: Antibacterial activity against Staphylococcus aureus ATCC 6538 after 72 hrs by serial sub-cultivation method; assay type: functional; settings: ATCC 6538, 72 h; in short: as §4
Escherichia coli [14] = test: Antibacterial activity against Escherichia coli ATCC 35210 after 24 hrs; assay type: functional; settings: ATCC 35210, 24 h; in short: as §3
Escherichia coli [15] = test: Antibacterial activity against Escherichia coli ATCC 35210 after 72 hrs by serial sub-cultivation method; assay type: functional; settings: ATCC 35210, 72 h; in short: as §4
Pseudomonas aeruginosa [16] = test: Antibacterial activity against Pseudomonas aeruginosa ATCC 27853 after 24 hrs; assay type: functional; settings: ATCC 27853, 24 h; in short: as §3
Pseudomonas aeruginosa [17] = test: Antibacterial activity against Pseudomonas aeruginosa ATCC 27853 after 72 hrs by serial sub-cultivation method; assay type: functional; settings: ATCC 27853, 72 h; in short: as §4
Proteus mirabilis [18] = test: Antibacterial activity against Proteus mirabilis after 24 hrs; assay type: functional; in short: as §3
Proteus mirabilis [19] = test: Antibacterial activity against Proteus mirabilis after 72 hrs by serial sub-cultivation method; assay type: functional; in short: as §4
Salmonella typhimurium [20] = test: Antibacterial activity against Salmonella Typhimurium ATCC 13311 after 24 hrs; assay type: functional, Salmonella enterica subsp. enterica serovar Typhimurium; settings: Salmonella enterica, ATCC 13311, 24 h; in short: as §3
Salmonella typhimurium [21] = test: Antibacterial activity against Salmonella Typhimurium ATCC 13311 after 72 hrs by serial sub-cultivation method; assay type: functional, Salmonella enterica subsp. enterica serovar Typhimurium; settings: Salmonella enterica, ATCC 13311, 72 h; in short: as §4
Listeria monocytogenes [22] = test: Antibacterial activity against Listeria monocytogenes NCTC 7973 after 24 hrs; assay type: functional; settings: NCTC 7973, 24 h; in short: as §3
Listeria monocytogenes [23] = test: Antibacterial activity against Listeria monocytogenes NCTC 7973 after 72 hrs by serial sub-cultivation method; assay type: functional; settings: NCTC 7973, 72 h; in short: as §4
Talaromyces funiculosus [24] = test: Antifungal activity against Penicillium funiculosum ATCC 36839 after 72 hrs by serial dilution method; assay type: functional; settings: ATCC 36839, 72 h; in short: as §2
Talaromyces funiculosus [25] = test: Antifungal activity against Penicillium funiculosum ATCC 36839 after 72 hrs by serial sub-cultivation method; assay type: functional; settings: ATCC 36839, 72 h; in short: as §1
Penicillium ochrochloron [26] = test: Antifungal activity against Penicillium ochrochloron ATCC 9112 after 72 hrs by serial dilution method; assay type: functional; settings: ATCC 9112, 72 h; in short: as §2
Penicillium ochrochloron [27] = test: Antifungal activity against Penicillium ochrochloron ATCC 9112 after 72 hrs by serial sub-cultivation method; assay type: functional; settings: ATCC 9112, 72 h; in short: as §1
Trichoderma viride [28] = test: Antifungal activity against Trichoderma viride IAM 5061 after 72 hrs by serial dilution method; assay type: functional; settings: IAM 5061, 72 h; in short: as §2
Trichoderma viride [29] = test: Antifungal activity against Trichoderma viride IAM 5061 after 72 hrs by serial sub-cultivation method; assay type: functional; settings: IAM 5061, 72 h; in short: as §1
Aspergillus niger [30] = test: Antifungal activity against Aspergillus niger ATCC 6275 after 72 hrs by serial dilution method; assay type: functional; settings: ATCC 6275, 72 h; in short: as §2
Aspergillus fumigatus [31] = test: Antifungal activity against Aspergillus fumigatus plant isolate after 72 hrs by serial dilution method
Aspergillus fumigatus [32] = test: Antifungal activity against Aspergillus fumigatus plant isolate after 72 hrs by serial sub-cultivation method

SMILES | MFC (Aspergillus niger [1]) | MIC (Aspergillus versicolor [2]) | MFC (Aspergillus versicolor [3]) | MIC (Aspergillus flavus [4]) | MFC (Aspergillus flavus [5]) | MIC (Fulvia fulva [6]) | MFC (Fulvia fulva [7]) | MIC (Talaromyces funiculosus [24]) | MFC (Talaromyces funiculosus [25]) | MIC (Penicillium ochrochloron [26]) | MFC (Penicillium ochrochloron [27]) | MIC (Trichoderma viride [28]) | MFC (Trichoderma viride [29]) | MIC (Aspergillus niger [30]) | MIC (Aspergillus fumigatus [31]) | MFC (Aspergillus fumigatus [32]) | also measured
O=C1N/C(=N/c2nc(C34CC5CC(CC(C5)C3)C4)cs2)S/C1=C\c1cccc([N+](=O)[O-])c1 | 21.5 µM (≈ 10 µg/mL) | 16.1 µM (≈ 7.51 µg/mL) | 21.5 µM (≈ 10 µg/mL) | 16.1 µM (≈ 7.51 µg/mL) | 21.5 µM (≈ 10 µg/mL) | 10.8 µM (≈ 5.04 µg/mL) | 16.1 µM (≈ 7.51 µg/mL) | 10.8 µM (≈ 5.04 µg/mL) | 21.5 µM (≈ 10 µg/mL) | 10.8 µM (≈ 5.04 µg/mL) | 21.5 µM (≈ 10 µg/mL) | 5.4 µM (≈ 2.52 µg/mL) | 10.8 µM (≈ 5.04 µg/mL) | 10.8 µM (≈ 5.04 µg/mL) | 16.1 µM (≈ 7.51 µg/mL) | 21.5 µM (≈ 10 µg/mL) | MIC (Bacillus cereus [8]): 16.1 µM (≈ 7.51 µg/mL); MBC (Bacillus cereus [9]): 21.5 µM (≈ 10 µg/mL); MIC (Micrococcus flavus [10]): 21.5 µM (≈ 10 µg/mL); MBC (Micrococcus flavus [11]): 43 µM (≈ 20.1 µg/mL); MIC (Staphylococcus aureus [12]): 21.5 µM (≈ 10 µg/mL); MBC (Staphylococcus aureus [13]): 43 µM (≈ 20.1 µg/mL); MIC (Escherichia coli [14]): 21.5 µM (≈ 10 µg/mL); MBC (Escherichia coli [15]): 21.5 µM (≈ 10 µg/mL); MIC (Pseudomonas aeruginosa [16]): 21.5 µM (≈ 10 µg/mL); MBC (Pseudomonas aeruginosa [17]): 43 µM (≈ 20.1 µg/mL); MIC (Proteus mirabilis [18]): 43 µM (≈ 20.1 µg/mL); MBC (Proteus mirabilis [19]): 64.5 µM (≈ 30.1 µg/mL); MIC (Salmonella typhimurium [20]): 10.8 µM (≈ 5.04 µg/mL); MBC (Salmonella typhimurium [21]): 21.5 µM (≈ 10 µg/mL); MIC (Listeria monocytogenes [22]): 21.5 µM (≈ 10 µg/mL); MBC (Listeria monocytogenes [23]): 43 µM (≈ 20.1 µg/mL)
c1ccc(-c2ccc(C(c3ccccc3)n3ccnc3)cc2)cc1 (stereo not drawn) [BIFONAZOLE] | 640 µM (≈ 199 µg/mL) | 320 µM (≈ 99.3 µg/mL) | 640 µM (≈ 199 µg/mL) | 480 µM (≈ 149 µg/mL) | 640 µM (≈ 199 µg/mL) | 320 µM (≈ 99.3 µg/mL) | 640 µM (≈ 199 µg/mL) | 640 µM (≈ 199 µg/mL) | 800 µM (≈ 248 µg/mL) | 480 µM (≈ 149 µg/mL) | 640 µM (≈ 199 µg/mL) | 640 µM (≈ 199 µg/mL) | 800 µM (≈ 248 µg/mL) | 480 µM (≈ 149 µg/mL) | 480 µM (≈ 149 µg/mL) | 640 µM (≈ 199 µg/mL) | 

Reference: ChEMBL document CHEMBL1157665, “Novel 4-thiazolidinone derivatives as potential antifungal and antibacterial drugs” (2010)
